Screening results: PubChem, The Scripps Research Institute Molecular Screening Center
The list is not random: actives were taken first. Their share in the collection is about 2.5%.
HTRA1 inh: inhibitors of human serine peptidase HTRA1; recombinant HTRA1, FP-rhodamine activity-based probe, fluorescence polarization; 340,000 tested, 0.5% active; inhibition, % at 5.96 µM; AID 504803; Q92743; in the data active means inhibition above about 36%
Target sequence (Q92743 whole entry, looked up): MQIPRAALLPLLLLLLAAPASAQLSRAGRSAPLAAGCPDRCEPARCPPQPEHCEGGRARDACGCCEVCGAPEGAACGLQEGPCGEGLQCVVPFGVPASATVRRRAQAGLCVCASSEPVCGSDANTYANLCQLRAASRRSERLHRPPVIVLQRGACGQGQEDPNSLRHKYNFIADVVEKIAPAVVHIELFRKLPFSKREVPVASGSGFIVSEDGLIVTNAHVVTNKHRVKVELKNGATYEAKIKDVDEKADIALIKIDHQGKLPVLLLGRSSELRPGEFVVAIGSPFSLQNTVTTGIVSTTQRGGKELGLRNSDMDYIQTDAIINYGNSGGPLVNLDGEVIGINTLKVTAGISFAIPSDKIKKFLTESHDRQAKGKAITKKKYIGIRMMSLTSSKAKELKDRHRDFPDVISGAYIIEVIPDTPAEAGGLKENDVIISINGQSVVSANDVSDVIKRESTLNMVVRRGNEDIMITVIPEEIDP
TCR CD3 inh: human TCR-CD3 binding inhibition; TAMRA-labeled TCR probe fluorescence, biochemical; inhibition, % at 9.4 µM; 360,000 tested, 0.37% active; AID 651800;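 further: recombinant mutant TCR 2C K166C tagged with TAMRA read by polarization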
rCAG RNA binder: molecules binding r(CAG) RNA repeats | AID 651821 | 370,000 tested, 1.3% active | r(CAG) RNA repeat, TO-PRO-1 dye displacement fluorescence | inhibition, % at 3 µM;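 active means inhibition above the plate cutoff, the mean of all test compounds on that plate plus 3 SD, cut at about 35% in these data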;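 further: higher means more dye released from RNA so lower well fluorescence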
SIAE primary: blocks human sialic acid acetylesterase | Q9HAT2 | SIAE FP-Rh probe binding, fluorescence polarization | inhibition, % at 9.66 µM | 370,000 tested, 0.69% active;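 active means inhibition above a cutoff: mean of compounds within the control limits plus 3 SD of those, cut at about 17% in these data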
mABHD4 FP: inhibitors of mouse ABHD4; 370,000 tested, 0.54% active; purified mABHD4, FP-Rh probe fluorescence polarization; inhibition, % at 8.92 µM;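 active means inhibition exceeding the mean over every tested compound plus 3 SD, cut at about 30% in these data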
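Material: mouse ABHD4 enzyme, wild type; Benchmarks: S159A mutant high control, sample median low control; Buffer or medium: HEPES pH 7.0, NaCl, Pluronic buffer; Signal: fluorescence polarization; Read-out: percent inhibition of probe binding, normalized to plate controls; Timing: pre-incubation 45 min, probe exposure 60 min, at 25 °C; Dosing: 8.92 µM, single dose.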
BSA TAMRA ctr: BSA probe counter-screen for TCR-CD3 inhibitors | shares compounds with TCR CD3 inh | TAMRA-labeled BSA probe fluorescence counterscreen | inhibition, % at 9.4 µM | 1,200 tested, 10% active; in the data active means inhibition above about 23%
TCR-CD3 inh conf: TCR-CD3 interaction inhibition, confirmation. 1,200 tested, 48% active. inhibition, % at 9.4 µM. shares compounds with TCR CD3 inh. TAMRA-labeled TCR probe fluorescence binding assay
rCAG bind conf: r(CAG) RNA repeat binding, confirmation; TO-PRO-1 dye displacement fluorescence; shares compounds with rCAG RNA binder; 4,300 tested, 70% active; inhibition, % at 3 µM;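 active means inhibition above a per-plate cutoff, the mean inhibition of sample wells plus 3 SD, cut at about 35% in these data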;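 further: loss of TO-PRO-1 fluorescence as compound displaces dye from 1x1 AA loop RNA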
DNA CAG counter: counter-screen for rCAG RNA binders: DNA CAG dye complex inhibitors. shares compounds with rCAG RNA binder. d(CAG) DNA oligo TO-PRO-1 dye displacement, fluorescence. inhibition, % at 3 µM. 4,300 tested, 94% active. AID 652068;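 active means inhibition above its plate's cutoff, the mean test-well inhibition plus 3 SD, cut at about 4.8% in these data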;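 further: hits displace the dye from DNA and so lower well fluorescence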
Of the large screens only hits and unclear results are named; the others gave an inactive call (follow-up assays come after a bar, where shown). Unless noted, no stated cut-off is given here; in the data, active means inhibition above about 19%; inactive means the rest.

c1ccc(Nc2nc3ccccc3n3cnnc23)cc1	none
CCN(c1ccc(OC)cc1)S(=O)(=O)c1nnc(NC(=O)c2ccco2)s1	none
CS(=O)(=O)N(Cc1ccco1)CC(O)Cn1c2ccccc2c2ccccc21 (stereo unspecified)	none
OCC[C@@H]1C[C@H](O)[C@@H](O)[C@@]2(OCc3ccc4ccccc4c32)O1	none (no result: HTRA1 inh)
O=c1c2ccccc2cnn1CCOc1ccccc1	none
Cc1cccc(NC(=O)C23CCC(C)(/C(=N/O)C2)C3(C)C)c1 (stereo unspecified)	none
COc1ccc2c(c1)CCc1sc(NC(=O)c3ccco3)nc1-2	none (no result: TCR CD3 inh, rCAG RNA binder, SIAE primary, mABHD4 FP)
O=C(CN1CCN(S(=O)(=O)c2ccc(F)cc2)CC1)c1ccc(O)c(O)c1	none
COc1ccccc1N1CCN(C(=O)C(Cc2ccccc2)NC(=O)C2CCCCC2)CC1 (stereo unspecified)	none
O=C1CC(=O)NC(SCC(=O)Nc2ccccc2[N+](=O)[O-])=N1	TCR CD3 inh 26, rCAG RNA binder 41 | BSA TAMRA ctr inactive | TCR-CD3 inh conf inactive | rCAG bind conf 52 | DNA CAG counter 24
COc1ccc(C(=O)NNC(=S)NC(=O)c2ccc(F)cc2)cc1Br	TCR CD3 inh 20 (no result: HTRA1 inh) | BSA TAMRA ctr inactive | TCR-CD3 inh conf inactive
Cc1cc(C)n(-c2ccn(Cc3ccc(Cl)cc3Cl)c(=O)n2)n1	none
COc1ccc(C(=O)NNC(=S)NC(=O)c2cccnc2)cc1	TCR CD3 inh 38 | BSA TAMRA ctr inactive | TCR-CD3 inh conf 37
C[C@H](CO)N1C[C@H](C)[C@@H](CN(C)S(=O)(=O)c2ccccc2)Oc2ccc(NC(=O)Nc3ccc(C(F)(F)F)cc3)cc2C1=O	TCR CD3 inh 28 | BSA TAMRA ctr inactive | TCR-CD3 inh conf inactive
O=C(NNC(=S)NC(=O)c1cccnc1)c1ccc(F)cc1	TCR CD3 inh 23 | BSA TAMRA ctr inactive | TCR-CD3 inh conf 28
O=Nc1c(O)[nH]c2c(F)cccc12	none
COc1ccc(/C=C2\Oc3cc(OCC(=O)N4CC(O)C[C@H]4C(=O)O)ccc3C2=O)c(OC)c1OC (stereo partly specified)	none
COc1ccc(NC(=O)CCNC(=O)N2CC(=O)Nc3ccccc32)c(OC)c1	none
Oc1cc(O)cc(C=Cc2ccc(O)c(O)c2)c1	TCR CD3 inh 20.7, rCAG RNA binder 38.1 (no result: HTRA1 inh) | BSA TAMRA ctr inactive | TCR-CD3 inh conf inactive | rCAG bind conf inactive | DNA CAG counter 14.7
Nc1ccc2cc3ccccc3cc2c1	none
O=C(COc1ccccc1)N1CCN(S(=O)(=O)c2cccc([N+](=O)[O-])c2)CC1	none
CCn1nc(C(=O)NNC(=O)c2ccccc2)c2ccccc2c1=O	none
C/C(=N\Nc1nc(N2CCOCC2)nc(N2CCOCC2)n1)c1cccc([N+](=O)[O-])c1	none
Cc1ccccc1NS(=O)(=O)c1ccc(C(=O)NCC2(N3CCOCC3)CCCCC2)cc1	TCR CD3 inh 27 | BSA TAMRA ctr inactive | TCR-CD3 inh conf inactive
Cc1cc(NS(=O)(=O)c2ccc(NC(=S)NC(=O)c3cccnc3)cc2)no1	TCR CD3 inh 46 | BSA TAMRA ctr inactive | TCR-CD3 inh conf inactive
COC(=O)C1=C(CSc2nc3c(cc2C#N)CN(C)CC3)OC(N)=C(C#N)C1c1ccc(F)cc1 (stereo unspecified)	TCR CD3 inh 20, rCAG RNA binder 50 | BSA TAMRA ctr inactive | TCR-CD3 inh conf inactive | rCAG bind conf inactive | DNA CAG counter 16
CN(C)S(=O)(=O)c1cccc(NC(=O)COC(=O)c2cccc(S(=O)(=O)N3CCc4ccccc4C3)c2)c1	TCR CD3 inh 42 | BSA TAMRA ctr 26 | TCR-CD3 inh conf 54
O=[N+]([O-])c1cccc(-c2csc(Nc3ccccc3)n2)c1	none
O=C(NN1C(=O)/C(=C/c2cccc(O)c2)SC1=S)c1ccccc1O	TCR CD3 inh 28, rCAG RNA binder 75 | BSA TAMRA ctr inactive | TCR-CD3 inh conf inactive | rCAG bind conf 51 | DNA CAG counter 16
COc1cc(OC)c(N(C)S(=O)(=O)c2cccc(C(=O)OCC(=O)c3c[nH]c4ccccc34)c2)cc1Cl	TCR CD3 inh 38 | BSA TAMRA ctr inactive | TCR-CD3 inh conf inactive
CNC(=S)NNC(=O)c1ccc(=O)n(Cc2ccc(Cl)cc2Cl)c1	none
CCN(c1ccccc1)S(=O)(=O)c1cc(NC(=O)CSc2n[nH]c(=O)[nH]c2=O)ccc1Cl	TCR CD3 inh 66, rCAG RNA binder 48 | BSA TAMRA ctr 23 | TCR-CD3 inh conf 56 | rCAG bind conf inactive | DNA CAG counter 15
O=c1c2c([N+](=O)[O-])cc([N+](=O)[O-])cc2sn1-c1ccc(Br)cc1	none (no result: TCR CD3 inh, rCAG RNA binder, SIAE primary, mABHD4 FP)
CCC1CCCCN1c1nc(-c2ccncc2)nc2ccccc12 (stereo unspecified)	TCR CD3 inh 44 | BSA TAMRA ctr inactive | TCR-CD3 inh conf inactive
CC1(C)CC2CC(C)(CN2S(=O)(=O)c2ccc(C(=O)Nc3ccc(S(=O)(=O)N4CCOCC4)cc3)cc2)C1 (stereo unspecified)	TCR CD3 inh 41 | BSA TAMRA ctr 23 | TCR-CD3 inh conf 56
Cc1[nH]n(-c2cccc3ccccc23)c(=O)c1/C=N/NC(=O)c1cccc([N+](=O)[O-])c1	none
O=C(NCC1CC1)c1ccc2nc([C@@H]3O[C@H](CO)[C@H](O)[C@H](O)[C@H]3O)[nH]c2c1	none (no result: HTRA1 inh)
O=C(N/N=C/c1cc(Cl)cc([N+](=O)[O-])c1O)c1cccc(S(=O)(=O)N2CCOCC2)c1	TCR CD3 inh 41, rCAG RNA binder 68 | BSA TAMRA ctr inactive | TCR-CD3 inh conf 58 | rCAG bind conf 56 | DNA CAG counter 20
Cc1cc(C)c(NS(=O)(=O)c2c(C)noc2C)c(C)c1	none
COc1cc(/C=N/NC(=O)c2ccc(CSc3nncn3C)cc2)ccc1OCC(=O)N1CC(C)OC(C)C1 (stereo unspecified)	none
Cc1cc(C(=O)CN2C(=O)C(=O)N(C)C2=O)c(C)n1-c1cccc(S(=O)(=O)N2CCOCC2)c1	none
